Source: ChEMBL document CHEMBL1139173, “Novel selective human mitochondrial kinase inhibitors: design, synthesis and enzymatic activity” (Bioorg Med Chem, 2007)

Experiments:
[1] = biological target: T1, Thymidine kinase, cytosolic (Homo sapiens, UniProt P04183); assay: Inhibition of human TK1 assessed as [methyl-3H]dThd phosphorylation
T1 sequence (P04183 whole entry): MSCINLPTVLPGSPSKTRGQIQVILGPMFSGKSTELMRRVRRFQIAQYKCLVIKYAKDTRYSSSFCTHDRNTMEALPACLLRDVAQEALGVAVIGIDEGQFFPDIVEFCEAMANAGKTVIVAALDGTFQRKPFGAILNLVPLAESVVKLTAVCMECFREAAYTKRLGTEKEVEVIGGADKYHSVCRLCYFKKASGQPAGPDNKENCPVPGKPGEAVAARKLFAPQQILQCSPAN
Outline: (§1)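 Purified recombinant GST-fusion kinases (from pGEX-5X-1 cDNAs) assayed in 50 mM Tris–HCl pH 8.0, 2.5 mM MgCl₂, 10 mM DTT, 0.5 mM CHAPS, 3 mg/mL BSA, 2.5 mM ATP, 0.25 µCi [methyl-³H]dThd (2 µM), ± varying inhibitor levels, 37 °C for 30 min. Reactions spotted on DE-81 filter disks, washed, and counted by scintillation. IC50 is the concentration halving dThd phosphorylation.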

[2] = biological target: T2, Thymidine kinase 2, mitochondrial (Homo sapiens, UniProt O00142); assay: Inhibition of human TK2 assessed as [methyl-3H]dThd phosphorylation; outline: as §1
T2 sequence (O00142 whole entry): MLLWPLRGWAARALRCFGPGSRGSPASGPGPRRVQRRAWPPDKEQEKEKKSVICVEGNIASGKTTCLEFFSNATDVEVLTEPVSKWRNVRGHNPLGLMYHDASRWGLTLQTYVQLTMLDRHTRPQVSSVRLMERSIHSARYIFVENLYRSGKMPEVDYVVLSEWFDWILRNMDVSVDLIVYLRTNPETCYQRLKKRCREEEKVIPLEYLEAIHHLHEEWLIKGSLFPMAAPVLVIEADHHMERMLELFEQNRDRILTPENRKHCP

Thymidine kinase [3] = biological target: T3, Thymidine kinase (Human alphaherpesvirus 1, UniProt Q9QNF7); assay: Inhibition of HSV1 TK assessed as [methyl-3H]dThd phosphorylation; outline: as §1
T3 sequence (Q9QNF7 whole entry): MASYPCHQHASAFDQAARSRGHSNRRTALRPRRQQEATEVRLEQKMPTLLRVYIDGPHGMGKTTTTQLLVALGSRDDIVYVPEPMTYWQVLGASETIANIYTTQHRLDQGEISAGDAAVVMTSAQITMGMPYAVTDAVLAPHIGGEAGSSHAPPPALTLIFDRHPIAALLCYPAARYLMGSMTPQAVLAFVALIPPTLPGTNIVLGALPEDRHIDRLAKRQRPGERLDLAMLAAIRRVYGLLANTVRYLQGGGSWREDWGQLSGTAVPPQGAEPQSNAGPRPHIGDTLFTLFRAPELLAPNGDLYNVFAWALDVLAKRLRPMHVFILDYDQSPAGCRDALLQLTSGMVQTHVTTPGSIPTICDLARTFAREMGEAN

Deoxynucleoside kinase = biological target: T4, Deoxynucleoside kinase (Drosophila melanogaster, UniProt Q9XZT6); assay: Inhibition of Drosophila melanogaster dNK assessed as [methyl-3H]dThd phosphorylation
T4 sequence (Q9XZT6 whole entry): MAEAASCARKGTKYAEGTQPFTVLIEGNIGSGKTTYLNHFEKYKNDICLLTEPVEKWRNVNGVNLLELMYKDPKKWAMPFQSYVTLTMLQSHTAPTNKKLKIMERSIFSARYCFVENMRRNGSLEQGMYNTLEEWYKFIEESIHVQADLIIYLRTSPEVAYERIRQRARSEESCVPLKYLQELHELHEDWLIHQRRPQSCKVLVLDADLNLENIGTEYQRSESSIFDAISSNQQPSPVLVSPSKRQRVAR
Outline: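 Purified recombinant enzyme expressed as a GST fusion. Mix: 50 mM Tris–HCl pH 8.0, 2.5 mM MgCl2, 10 mM DTT, 0.5 mM CHAPS, 3 mg/mL BSA, 2.5 mM ATP, 2 µM [methyl-3H]dThd (0.25 µCi). Incubated 37 °C, 30 min, with varied inhibitor levels. Aliquots spotted on DE-81 disks, washed, scintillation-counted.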

Thymidine kinase [4] = biological target: T5, Thymidine kinase (Varicella-zoster virus (strain Dumas) (HHV-3) (Human herpesvirus 3), UniProt P09250); assay: Inhibition of VZV TK assessed as [methyl-3H]dThd phosphorylation; set-up: species or system Human alphaherpesvirus 3
T5 sequence (P09250 whole entry): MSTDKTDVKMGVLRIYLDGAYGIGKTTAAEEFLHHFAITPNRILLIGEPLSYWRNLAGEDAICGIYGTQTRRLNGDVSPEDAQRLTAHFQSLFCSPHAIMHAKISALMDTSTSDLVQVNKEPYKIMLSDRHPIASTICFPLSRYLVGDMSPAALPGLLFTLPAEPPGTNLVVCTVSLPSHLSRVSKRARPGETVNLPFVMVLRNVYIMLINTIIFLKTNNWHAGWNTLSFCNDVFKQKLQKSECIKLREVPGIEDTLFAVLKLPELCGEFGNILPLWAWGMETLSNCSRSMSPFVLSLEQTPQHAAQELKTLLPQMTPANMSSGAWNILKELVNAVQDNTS

SMILES	IC50 [1] [µM]	IC50 [2] [µM]	IC50 (Thymidine kinase [3]) [µM]	IC50 (Deoxynucleoside kinase) [µM]	IC50 (Thymidine kinase [4]) [µM]
NCCCC(=O)O[C@H]1[C@H](O)[C@@H](CO)O[C@H]1n1cc(/C=C/Br)c(=O)[nH]c1=O	> 500	187	17	160	3.6
CC(C)(C)OC(=O)NCCCC(=O)O[C@H]1[C@H](O)[C@@H](CO)O[C@H]1n1cc(/C=C/Br)c(=O)[nH]c1=O		55	485	133	130
O=c1[nH]c(=O)n([C@@H]2O[C@H](CO)[C@@H](O)[C@@H]2O)cc1/C=C/Br [SORIVUDINE]	> 500	43	3.6	28	3.2
CCCCCCCCO[C@H]1[C@H](O)[C@@H](CO)O[C@H]1n1cc(C)c(=O)[nH]c1=O			> 1000		
Nc1nc2c(ncn2[C@@H]2O[C@H](CO)[C@@H](O)[C@@H]2O)c(=O)[nH]1	> 500	> 500	> 500	> 500	> 500
CC(C)(C)OC(=O)NCCCCCC(=O)O[C@H]1[C@H](O)[C@@H](CO)O[C@H]1n1cc(/C=C/Br)c(=O)[nH]c1=O		61	≥ 500	77	277
Nc1ccn([C@@H]2O[C@H](CO)[C@@H](O)[C@@H]2O)c(=O)n1 [CYTARABINE]			> 1000		
CCCCCCCCCC(=O)O[C@H]1[C@H](O)[C@@H](CO)O[C@H]1n1cc(C)c(=O)[nH]c1=O			≥ 1000		
CCCCCCCC(=O)Nc1nc2c(ncn2[C@@H]2O[C@H](CO)[C@@H](O)[C@@H]2OC(=O)CCCCCCC)c(=O)[nH]1	> 500	> 500	> 500	> 500	> 500
CC(C)(C)OC(=O)NCCCCCCCCCCCC(=O)O[C@H]1[C@H](O)[C@@H](CO)O[C@H]1n1cc(/C=C/Br)c(=O)[nH]c1=O		3.8	> 500	≥ 500	> 500
CCCCCCCCCC(=O)N[C@H]1[C@H](O)[C@@H](CO)O[C@H]1n1cc(C)c(=O)[nH]c1=O		480	> 500	> 500	> 500
CCCCCCCC(=O)O[C@H]1[C@H](O)[C@@H](CO)O[C@H]1n1cnc2c(=O)[nH]c(N)nc21	> 500	> 500	> 500	> 500	> 500
Cc1cn([C@@H]2O[C@H](CO)[C@@H](O)[C@@H]2OCc2ccccc2)c(=O)[nH]c1=O	> 1000	801	> 1000	> 1000	> 1000
CCCCCCCCn1c(=O)c(C)cn([C@@H]2O[C@H](CO)[C@@H](O)[C@@H]2O)c1=O	> 500	> 500	> 500	> 500	> 500
